MT stabilize HCS – microtubule stabilizers in HeLa cells, primary screen, imaging, high-content imaging; HeLa tubulin immunostaining HCS, 24 h; share of cells brighter than vehicle mean+2SD; % tubulin-high responders, % at 10 µM; 0.83% of 200,000 active; AID 2205, 2009;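 active = plate Z-score above 3 for both tubulin-high and condensed-nucleus cell shares, with cell loss under 80%, at 10 µM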;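 also: anti alpha tubulin signal scored within the nucleus-defined area of each cell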
Hsp70 activator – Hsp70 transcriptional activators, primary screen, cell-based, HeLa, Hsp70 promoter luciferase, luminescence, 10 µM; HeLa Hsp70 promoter luciferase reporter; scaled: vehicle 0, proteasome-inhibitor control 100%; activation, % at 10 µM; 0.04% of 200,000 active; AID 1203, 2008;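 active = activation above the mean across all tested compounds plus 3 SD, cutoff set per campaign, cut at about 5.5% in these data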;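 also: 100% = MG132 at 30 µM as the positive control and 0% = DMSO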
TLR4 MyD88 comp – inhibitors of TLR4-MyD88 association in cells, primary screen, cell-based, HeLa CL3-4, BLA complementation, FRET ratio; HeLa CL3-4 TLR4/MyD88 BLA complementation; 0.18% of 200,000 active; inhibition, % at 8.4 µM; in the data active = inhibition above about 25%;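 also: 0% = vehicle and 100% = reference inhibitor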
TLR9-MyD88 inh – inhibitors of TLR9-MyD88 association in cells, primary screen, cell-based, CHO, BLA complementation, fluorescence. 0.21% of 340,000 active. AID 504734, 2011. CCF4 FRET ratio. inhibition, % at 4.98 µM;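 active = inhibition above the mean over all tested compounds plus 3 SD, cut at about 21% in these data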;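 also: 0% = DMSO only wells and 100% = clavulanate BLA inhibitor control wells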
Target sequence (Q99836 whole entry, looked up): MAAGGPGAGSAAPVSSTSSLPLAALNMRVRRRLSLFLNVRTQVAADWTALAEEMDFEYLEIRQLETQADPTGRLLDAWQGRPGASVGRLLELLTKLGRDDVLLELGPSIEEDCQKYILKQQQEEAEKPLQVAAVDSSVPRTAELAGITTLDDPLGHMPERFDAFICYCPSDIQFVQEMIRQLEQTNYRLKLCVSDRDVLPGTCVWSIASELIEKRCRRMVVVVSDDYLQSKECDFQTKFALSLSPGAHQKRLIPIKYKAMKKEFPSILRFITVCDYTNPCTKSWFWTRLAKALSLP
Target sequence (Q9NR96 whole entry, looked up): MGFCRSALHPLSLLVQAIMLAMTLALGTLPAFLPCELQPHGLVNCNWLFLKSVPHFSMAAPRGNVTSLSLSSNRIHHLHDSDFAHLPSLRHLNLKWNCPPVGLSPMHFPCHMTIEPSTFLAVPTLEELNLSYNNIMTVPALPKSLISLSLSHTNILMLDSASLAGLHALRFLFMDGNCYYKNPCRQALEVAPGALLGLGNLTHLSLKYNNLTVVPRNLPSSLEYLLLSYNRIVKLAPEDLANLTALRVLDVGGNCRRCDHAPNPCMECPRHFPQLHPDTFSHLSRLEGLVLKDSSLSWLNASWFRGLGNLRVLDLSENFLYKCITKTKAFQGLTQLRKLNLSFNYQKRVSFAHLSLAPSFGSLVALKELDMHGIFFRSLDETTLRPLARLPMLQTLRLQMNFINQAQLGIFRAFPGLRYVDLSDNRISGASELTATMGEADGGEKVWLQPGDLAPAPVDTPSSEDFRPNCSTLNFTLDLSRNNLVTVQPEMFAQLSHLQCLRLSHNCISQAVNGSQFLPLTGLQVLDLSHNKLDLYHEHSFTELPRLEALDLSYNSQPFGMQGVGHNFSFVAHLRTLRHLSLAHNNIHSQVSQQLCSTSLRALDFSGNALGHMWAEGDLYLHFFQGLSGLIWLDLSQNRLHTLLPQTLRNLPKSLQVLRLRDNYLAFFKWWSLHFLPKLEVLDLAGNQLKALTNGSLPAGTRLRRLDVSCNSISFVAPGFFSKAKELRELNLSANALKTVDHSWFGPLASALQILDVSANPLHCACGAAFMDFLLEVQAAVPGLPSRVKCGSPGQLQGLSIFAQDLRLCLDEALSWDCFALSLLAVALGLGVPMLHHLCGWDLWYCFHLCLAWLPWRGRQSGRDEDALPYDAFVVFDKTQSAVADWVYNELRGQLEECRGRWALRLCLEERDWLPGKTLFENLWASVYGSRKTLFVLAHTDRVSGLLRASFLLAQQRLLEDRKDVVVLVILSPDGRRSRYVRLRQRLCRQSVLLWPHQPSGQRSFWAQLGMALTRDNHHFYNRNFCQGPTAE
NOD2-RIPK2 inh – NOD2-RIPK2 binding disruptors in cells, primary screen, fluorescence, CHO cells, BLA complementation. inhibition, % at 4.98 µM. Receptor-interacting serine/threonine-protein kinase 2 (Homo sapiens), O43353. 0.38% of 360,000 active. CCF4 ratio; in the data active = inhibition above about 21%;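 also: 0% = vehicle only and 100% = reference blocker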
b-catenin transl – modulators of beta-catenin nuclear translocation, primary screen, imaging, HeLa cells, immunofluorescence, high-content; nuclear translocation activity, % at 5 µM; 0.3% of 190,000 active; AID 1665, 2009;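 active = nuclear translocation activity above 50% at 5 µM, with a well cell count of 50 or more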;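 also: per-cell ratio of nuclear to cytoplasmic median beta-catenin stain intensity; plate controls were DMSO negative control for no effect and GSK-3 inhibitor IX positive control for full effect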
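Test system: HeLa cells, endogenous beta-catenin; Compound: single 5 µM dose plus 0.02–20 µM confirmation series; Times: compound exposure 24 h at 37°C; Signal: fluorescence imaging of beta-catenin antibody stain plus DAPI; Read-out: % activation, nuclear-to-cytoplasmic median beta-catenin signal ratio per cell.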
Starred values were filed as active, the others as inactive; nt = no result shown. Sampled rows, rich in hits. Any-hit rate of the full collection: about 1%.

SMILES | MT stabilize HCS | Hsp70 activator | TLR4 MyD88 comp | TLR9-MyD88 inh | NOD2-RIPK2 inh | b-catenin transl
Cc1ccc(NC(=S)/N=C(\N)Nc2nc(C)c3cc(C)ccc3n2)c(C)c1 | 3.1 | -0.1 | -5.4 | 2.0 | -6.1 | -2.1
O=C(Cn1sc2ccccc2c1=O)NC12CC3CC(CC(C3)C1)C2 | 2.4 | 0.1 | -4.1 | 21.4* | 8.8 | -3.1
O=C(O)c1cc(-c2cccs2)nn1-c1cccc(Cl)c1 | 4.9 | -0.2 | -4.7 | 13.0 | 6.0 | -3.1
COc1ccccc1-n1cnc2cc(NCc3ccccn3)ccc21 | 30.1* | -0.2 | 0.8 | -2.7 | -9.1 | nt
COc1c(F)c(F)c(C(=O)Nc2ccc3oc(-c4ccncc4)nc3c2)c(F)c1F | 3.8 | -0.1 | 1.3 | 4.5 | 5.4 | nt
O=C(COC(=O)CCCN1C(=O)c2cccc3cccc(c23)C1=O)Nc1cccc(Br)c1 | 13.1* | -0.3 | -10.9 | -0.4 | 5.1 | nt
COc1ccc(NC(=O)Cn2nnc(-c3ccccc3NC(=O)c3cccs3)n2)cc1 | 19.2* | 0.2 | -13.2 | -2.0 | 2.9 | -0.7
COc1ccc(/C=C(/C(=O)c2cccs2)N2C=CC=CC2=C(C#N)C#N)cc1 | 7.3 | -0.1 | -4.9 | 15.4 | 0.1 | 0.7
CC1(c2ccc(Cl)cc2)NC(=O)N(CN2CCOCC2)C1=O (stereo unspecified) | nt | nt | nt | -3.0 | 2.2 | nt
COc1ccc(S(=O)(=O)N(C(=O)c2ccco2)c2cc3sc(=O)oc3c3ccccc23)cc1 | 1.6 | -0.2 | -6.1 | -12.1 | -21.5 | 0.3
Cc1ccc(C)c(C(=O)Nc2cc(C)nn2-c2nc(C)cc(C)n2)c1 | 12.9* | 1.3 | 4.1 | 3.4 | -6.4 | -1.1
Cc1ccc(Nc2nc(-c3c(C)nc4ncccn34)cs2)cc1 | 16.8* | 0.5 | -2.3 | 9.5 | 9.2 | nt
COC(=O)C1C(=O)c2c([nH]c(C(=O)OC3CCCC3)c2C)CC1C (stereo unspecified) | 1.4 | 0.7 | -2.7 | 1.2 | 14.1 | -4.2
Cc1ccc(S(=O)(=O)SC/C=C/CSS(=O)(=O)c2ccc(C)cc2)cc1 | nt | nt | nt | 19.5 | 7.5 | nt
Cc1ccc(-c2cc(C(=O)N/N=C/c3c(C)nn(-c4ccccc4)c3C)n[nH]2)s1 | 5.6 | -0.1 | -9.6 | -0.3 | -0.2 | 122.5*
CN(C)S(=O)(=O)c1cccc(NC(=O)c2cc(-c3cccs3)nn2-c2cccc(Cl)c2)c1 | 13.4* | 0.0 | -5.1 | 1.1 | -4.5 | 30.0
O=C(CSc1nnc(NC(=O)c2ccc(F)cc2F)s1)NC1CC1 | nt | nt | nt | 1.6 | -8.2 | nt
Cc1ccc(/C=N/NC(=O)c2cc(-c3ccncc3)nc3ccccc23)o1 | nt | nt | nt | -1.3 | 7.5 | nt
Nc1ccc(-c2nc3ccc(N)cc3[nH]2)cc1 | 3.9 | 0.3 | -23.2 | 3.6 | -0.7 | -4.7
Cn1c(-c2ccc3c(c2)OCO3)cnc1NCc1ccccc1 | 20.5* | -0.1 | 2.7 | 0.0 | 1.6 | 4.4
COc1cc2c(C(=O)N3CCN(c4ccccc4)CC3)c(C)oc2cc1Br | 25.6* | -0.3 | -6.4 | 6.2 | 10.8 | -1.7
CCN(c1ccccc1)S(=O)(=O)c1ccc(N)c(OC)c1 | 22.4* | -0.4 | -9.1 | 10.1 | -2.0 | 111.3*
Cc1onc(-c2ccccc2)c1CNS(=O)(=O)c1ccccc1[N+](=O)[O-] | nt | nt | nt | -1.8 | -1.5 | -5.0
Cc1ccc(C(=O)COC(=O)c2cccc(NC(=O)c3ccc([N+](=O)[O-])cc3[N+](=O)[O-])c2)cc1 | 34.5* | 0.0 | 2.3 | -7.9 | -1.5 | nt
O=C(N/N=C/c1ccc(F)cc1)c1sccc1OCc1ccc(F)cc1 | 34.4* | 0.2 | 1.9 | -3.1 | -10.9 | 86.7*
SMILES | MT stabilize HCS | Hsp70 activator | TLR4 MyD88 comp | TLR9-MyD88 inh | NOD2-RIPK2 inh | b-catenin transl
Cn1cc(/C=N/n2cnc3scc(-c4ccccc4)c3c2=O)c2ccccc21 | 27.7* | 0.1 | 11.6 | 12.1 | -6.6 | 71.0*
CCOC(=O)C1=C(C)NC2=C(C(=O)CC(c3cccs3)C2)C1c1cccs1 (stereo unspecified) | 18.3* | 0.8 | 9.0 | -0.5 | 6.3 | -3.1
CCCN(CC(=O)Nc1ccccc1OC)C(=O)CSC(=S)N1CCCC1 | nt | nt | nt | -4.2 | -13.0 | nt
CCn1nc(C)c(C(=O)Nc2cc(Oc3ccc(Cl)cc3)cc([N+](=O)[O-])c2)c1C | 29.5* | -0.3 | -0.8 | 3.1 | -3.6 | 2.7
COc1ccccc1/C=C/C(=O)OCC(=O)Nc1ccc2c(c1)OCCO2 | nt | nt | nt | -7.3 | 8.8 | nt
CCS(=O)(=O)Nc1ccc(C(=O)OC)cc1 | 3.1 | -0.3 | 6.2 | 0.9 | 0.9 | nt
Cn1ccc2c(N3CCCCCCC3)cc3c(c21)C1CCC3O1 (stereo unspecified) | nt | nt | nt | nt | 15.7 | nt
Cc1c(C(=O)OCC(C)C)[nH]c2c1C(=O)CC(c1ccco1)C2 (stereo unspecified) | 3.5 | 0.9 | -5.2 | 5.2 | 6.8 | 182.9*
N#Cc1c(NC(=O)c2ccccc2)sc2c1CCC2 | 33.1* | -0.2 | -9.7 | -2.0 | -11.4 | nt
Cc1ccc(S(=O)(=O)c2ccc(C)cc2)cc1 | 1.4 | -0.3 | -1.6 | 1.8 | 4.0 | nt
Cc1cccc(-n2ccnc2SCC(=O)Nc2nccs2)c1C | 4.1 | 0.1 | 2.0 | 2.3 | 8.8 | -1.1
Cc1cccc(Cn2c(=O)n(-c3ccc(CC(=O)NCc4ccco4)cc3)c(=O)c3sccc32)c1 | 28.9* | 0.1 | 3.0 | -6.3 | -15.2 | -1.2
COc1cc(/C=C2/CC/C(=C/c3ccc(O)c(OC)c3)C2=O)ccc1O | nt | nt | nt | 1.9 | -10.1 | 45.2
CN1C/C(=C/c2cccnc2)C(=O)/C(=C/c2cccnc2)C1 | 52.7* | -0.3 | -0.9 | 6.4 | -4.3 | 2.0
O=C(N/N=C/c1ccc(O)cc1)Nc1cccc2nsnc12 | 11.4* | -0.1 | -5.1 | 1.6 | 10.0 | 3.9
C/C=C/COC(=O)c1[nH]c2c(c1C)C(=O)CC(c1ccco1)C2 (stereo unspecified) | 9.3 | 0.8 | -1.8 | 11.1 | 7.5 | 153.6*
COc1ccc(-c2nnc(SCC(=O)Nc3ncc(C)s3)n2-c2ccccc2)cc1OC | 58.5* | -0.1 | 5.2 | 4.2 | -3.4 | 31.8
COc1ccc(OC)c(-c2csc(N3CCC(c4ccccc4)CC3)n2)c1 | 3.0 | 0.0 | -6.4 | 1.8 | -8.1 | -0.6
CCn1ncc(S(=O)(=O)NCc2ccccc2Cl)c1C | nt | nt | nt | 4.1 | -2.4 | nt
C=CCOC(=O)c1[nH]c2c(c1C)C(=O)CC(c1ccco1)C2 (stereo unspecified) | 10.8 | 0.7 | 5.3 | nt | nt | 88.6*
COc1cc(/C=C/C(=O)OCC(=O)N(C)CC(=O)Nc2ccc(F)cc2)ccc1OC(F)F | nt | nt | nt | 5.7 | -7.3 | nt
COc1cccc(C(=O)OCCNC(=O)c2cccnc2)c1 | nt | nt | nt | 3.7 | -4.7 | nt
COc1ccccc1CNC(=O)[C@H](C)NC(=O)C1CCN(C(=O)[C@@H](N)CC(C)C)CC1 | nt | nt | nt | -4.5 | -8.5 | nt

Source: PubChem
